Results gathered from unrelated publications.
CASP1: Caspase-1 (CASP1, Homo sapiens, UniProt P29466)
ADRA1B: Alpha-1B adrenergic receptor (ADRA1B, Homo sapiens, UniProt P35368)
PPARA: Peroxisome proliferator-activated receptor alpha (PPARA, Homo sapiens, UniProt Q07869)

Structure (SMILES)	target	effect on	mode	technique	setting	Ki [nM]
Cc1cccc(C(=O)NCN2CCN(c3ccccc3C#N)CC2)c1	D(2) dopamine receptor (Drd2, Rattus norvegicus, UniProt P61169)	ligand displacement	–	radioligand	cell membranes	1380
CC(=O)N[C@@H](CC(C)C)C(=O)N[C@@H](CC(C)C)C(=O)N[C@@H](CCCN=C(N)N)C(=O)N[C@H](C(=O)N[C@@H](CCCCN)C(=O)N[C@@H](CCCN=C(N)N)C(N)=O)C(C)C	Neuroendocrine convertase 2 (Homo sapiens, UniProt P16519)	enzyme activity	inhibitor	–	–	1600
O=c1c(O)c(-c2cc(O)c(O)c(O)c2)oc2cc(O)cc(O)c12	CASP1	enzyme activity	inhibitor	fluorescence	–	14300
CC(=O)N[C@@H](CCCNC(=N)N)C(=O)NCC(=O)NCC(=O)N1CCC[C@H]1B(O)O	Prolyl endopeptidase (PREP, Homo sapiens, UniProt P48147)	enzyme activity	inhibitor	fluorescence	–	1.6
O=c1c(O)c(-c2ccc(O)cc2)oc2cc(O)cc(O)c12	CASP1	enzyme activity	inhibitor	fluorescence	–	> 300000
COc1ccccc1N1CCN(CCCCN2CCc3ccccc3C2=O)CC1	ADRA1B	ligand displacement	–	radioligand	–	76.6
CCCC[C@H](NC(=O)C1CN(C)C1)c1ncc(-c2cc3ccccc3nc2OC)[nH]1	Histone deacetylase 3 (HDAC3, Homo sapiens, UniProt O15379)	enzyme activity	inhibitor	–	–	273
Cc1c(C)n(Cc2ccc(-c3ccccc3C(=O)O)cc2)c2ccc(C(=O)N[C@@H](C)c3ccc([N+](=O)[O-])cc3)cc12	PPARA	ligand displacement	–	TR-FRET	–	11200
CSC[C@H]1CN(Cc2c[nH]c3c(N)ncnc23)C[C@@H]1O	5'-methylthioadenosine/S-adenosylhomocysteine nucleosidase (Staphylococcus aureus, UniProt Q5HFG2)	enzyme activity	inhibitor	–	–	7.8
CCCCN1CCC(COC(=O)c2ccc(N)c(OCF)c2)CC1	ADRA1B	cell-free assay	–	radioligand	–	> 10000
CS(=O)(=O)Nc1ccc[nH]c1=S	Insulin-degrading enzyme (IDE, Homo sapiens, UniProt P14735)	cell-free assay	inhibitor	–	–	> 200000
O=C(O)c1c(Sc2ccccc2)c2cc(Cl)ccc2n1Cc1ccc(Cl)cc1	PPARA	ligand displacement	–	TR-FRET	–	19700
COc1ccc2c(c1)C(=O)N(CCN1CCN(c3ccccc3OC)CC1)C2	ADRA1B	ligand displacement	–	radioligand	–	38.7
